Reference: ChEMBL document CHEMBL1127645, “Synthesis, structure-activity relationships, and pharmacological evaluation of a series of fluorinated 3-benzyl-5-indolecarboxamides: identification of 4-[[5-[((2R)-2-methyl-4,4,4-trifluorobutyl)carbamoyl]-1-methyl indol- 3-yl]methyl]-3-methoxy-N-[(2-methylphenyl)sulfonyl]benzamide, a potent, …” (J Med Chem, 1994)

Columns and labels:
[1] = Partition coefficient (logP); conditions: octanol/water
[2] = molecular target: T1, Cysteinyl leukotriene receptor 1 (Cavia porcellus, UniProt Q2NNR5); assay: Inhibition constant for displacement of [3H]LTD4 on guinea pig lung parenchymal membranes; assay type: tissue-based, Lung parenchyma
T1 sequence (Q2NNR5 whole entry): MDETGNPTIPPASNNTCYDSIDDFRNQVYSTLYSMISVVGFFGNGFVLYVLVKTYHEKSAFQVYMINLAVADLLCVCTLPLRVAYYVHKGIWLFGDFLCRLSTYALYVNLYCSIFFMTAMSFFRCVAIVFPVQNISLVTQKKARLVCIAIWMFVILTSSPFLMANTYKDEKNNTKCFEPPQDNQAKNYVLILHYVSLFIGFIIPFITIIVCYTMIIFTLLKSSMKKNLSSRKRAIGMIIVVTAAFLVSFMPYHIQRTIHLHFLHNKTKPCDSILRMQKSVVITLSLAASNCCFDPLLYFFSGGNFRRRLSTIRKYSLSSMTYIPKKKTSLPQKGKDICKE
Procedure, shortened: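 Guinea pig lung parenchymal membranes; competitive displacement of [3H]LTD4. Ki taken as mean of two experiments, each run in duplicate on separate membrane batches.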

[3] = molecular target: T2, Cysteinyl leukotriene receptor 1 (Cavia porcellus) (UniProt Q2NNR5); assay: Binding constant in guinea pig tracheal spirals with LTE4; assay type: tissue-based; conditions: Trachea
T2 sequence (whole entry): T1 sequence (Q2NNR5 whole entry)
Procedure, shortened: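 Guinea pig tracheal spirals contracted with LTE4 as agonist. Antagonist KB derived from concentration-response curves and reported as -log(KB) (pKB); n = number of concentration-response curves.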

[4] = tested on: Cysteinyl leukotriene receptor (Cavia porcellus); assay: Inhibition of percent protection from LTD4-induced dyspnea in a conscious guinea pig administered intravenously
[5] = molecular target: T2, Cysteinyl leukotriene receptor 1 (Cavia porcellus); assay: Effective dose for the inhibition of percent protection from LTD4-induced dyspnea in a conscious guinea pig administered through oral route; assay type: functional
Procedure, shortened: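 Conscious guinea pig dyspnea model with LTD4 challenge; percent protection from dyspnea plotted against dose (oral or intravenous). ED50 obtained by regression using at least three doses from the linear portion of the dose-response curve; SEM for percent protection was generally ≤25% at each dose.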

Cavia porcellus = assay: ED50 (p.o.) / ED50 (i.v.) ratio of the compound; assay type: functional
Procedure, shortened: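 Ratio of oral ED50 to intravenous ED50 from the conscious guinea pig LTD4-induced dyspnea model, used as an index of oral bioavailability.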

[6] = Compound was evaluated for the clearance in rat; assay type: ADME, organism-based; conditions: in vivo
[7] = Compound was evaluated for the oral bioavailability in rat; assay type: ADME, organism-based; conditions: in vivo, read-out: Bioavailabiility
[8] = Bioavailability in guinea pig; assay type: ADME, organism-based, Cavia porcellus; conditions: in vivo
[9] = Clearance in guinea pig; assay type: ADME, organism-based, Cavia porcellus; conditions: in vivo

Row | Structure (SMILES) | logP [1] | Ki [2] [nM] | pKB [3] | ED50 [5] [µmol/kg] | other results
1 | COc1cc(C(=O)NS(=O)(=O)c2ccccc2Cl)ccc1Cn1cc(C)c2ccc(C(=O)NCC(C)CC(F)(F)F)cc21 (stereo not drawn) | – | 4.9 | – | – | –
2 | COc1cc(C(=O)NS(=O)(=O)c2ccccc2C)ccc1Cc1cn(C)c2ccc(C(=O)NCC(C)C(F)(F)F)cc12 (stereo not drawn) | 5.89 | 12 | – | – | –
3 | COc1cc(C(=O)NS(=O)(=O)c2ccccc2C)ccc1Cn1ccc2ccc(C(=O)NCC(C)CC(F)(F)F)cc21 (stereo not drawn) | – | 7.7 | – | – | –
4 | COc1cc(C(=O)NS(=O)(=O)c2ccccc2C)ccc1Cc1cn(C)c2ccc(NC(=O)OC3CCCC3)cc12 | – | – | 9.67 | 0.54 | –
5 | COc1cc(C(=O)NS(=O)(=O)c2ccccc2Cl)ccc1Cc1cn(C)c2ccc(C(=O)NCC(C)CC(F)(F)F)cc12 (stereo not drawn) | – | 0.57 | 9.7 | 2.5 | ED50 [4]: 0.024 µmol/kg; Ratio (Cavia porcellus): 110
6 | COc1cc(C(=O)NS(=O)(=O)c2ccccc2C)ccc1Cn1cc(C)c2ccc(C(=O)NCC(C)CC(F)(F)F)cc21 (stereo not drawn) | – | 0.44 | 9.6 | 2.29 | –
7 | COc1cc(C(=O)NS(=O)(=O)c2ccccc2C)ccc1Cc1cn(C)c2ccc(C(=O)NCCCC(F)(F)F)cc12 | – | 7.5 | 8.7 | – | –
8 | COc1cc(C(=O)NS(=O)(=O)c2ccccc2Cl)ccc1Cn1ccc2ccc(C(=O)NCC(C)CC(F)(F)F)cc21 (stereo not drawn) | – | 4.2 | 8.9 | – | –

Now from value to molecule, other results behind:

Row | logP [1] | Ki [2] [nM] | pKB [3] | ED50 [5] [µmol/kg] | Structure (SMILES) | other results
9 | 5.53 | – | – | – | CCC(CNC(=O)c1ccc2c(c1)c(Cc1ccc(C(=O)O)cc1OC)cn2C)CC(F)(F)F (stereo not drawn) | –
10 | – | 0.38 | 10.1 | 1.42 | CCn1cc(Cc2ccc(C(=O)NS(=O)(=O)c3ccccc3C)cc2OC)c2cc(C(=O)NCC(C)CC(F)(F)F)ccc21 (stereo not drawn) | ED50 [4]: 0.011 µmol/kg; Ratio (Cavia porcellus): 129
11 | – | 2.1 | – | – | COc1cc(C(=O)NS(=O)(=O)c2ccccc2C)ccc1Cc1cn(C)c2ccc(C(=O)NC/C(C)=C\C(F)(F)F)cc12 | –
12 | 5.42 | – | – | – | CCC(CC)CNC(=O)c1ccc2c(c1)c(Cc1ccc(C(=O)O)cc1OC)cn2C | –
13 | – | 1.7 | – | – | CCCn1cc(Cc2ccc(C(=O)NS(=O)(=O)c3ccccc3C)cc2OC)c2cc(C(=O)NCC(C)CC(F)(F)F)ccc21 (stereo not drawn) | –
14 | 5.85 | 5.2 | 8.7 | 20 | CCC(C)CNC(=O)c1ccc2c(c1)c(Cc1ccc(C(=O)NS(=O)(=O)c3ccccc3C)cc1OC)cn2C (stereo not drawn) | ED50 [4]: 1.39 µmol/kg; Ratio (Cavia porcellus): 14
15 | 6.18 | 0.57 | 9.93 | 1.44 | COc1cc(C(=O)NS(=O)(=O)c2ccccc2C)ccc1Cc1cn(C)c2ccc(C(=O)NCC(C)CC(F)(F)F)cc12 (stereo not drawn) | clearance [6]: 0.11 L/h/kg; ED50 [4]: 0.036 µmol/kg; bioavailability [7]: 33%; bioavailability [8]: 12%; clearance [9]: 0.74 L/h/kg; Ratio (Cavia porcellus): 40
